Source: ChEMBL document CHEMBL1140161, “Structure-activity relationships in 1,4-benzodioxan-related compounds. 9. From 1,4-benzodioxane to 1,4-dioxane ring as a promising template of novel alpha1D-adrenoreceptor antagonists, 5-HT1A full agonists, and cytotoxic agents” (J Med Chem, 2008)

How the values were obtained:
[1] = molecular target: T1, Alpha-1A adrenergic receptor (Rattus norvegicus) (UniProt P43140); test: Antagonist activity at alpha1A adrenoceptor in Wistar rat prostatic vas deferens assessed as inhibition of (-)-noradrenaline-induced contraction after 30 mins; format: functional, tissue-based
T1 sequence (whole entry): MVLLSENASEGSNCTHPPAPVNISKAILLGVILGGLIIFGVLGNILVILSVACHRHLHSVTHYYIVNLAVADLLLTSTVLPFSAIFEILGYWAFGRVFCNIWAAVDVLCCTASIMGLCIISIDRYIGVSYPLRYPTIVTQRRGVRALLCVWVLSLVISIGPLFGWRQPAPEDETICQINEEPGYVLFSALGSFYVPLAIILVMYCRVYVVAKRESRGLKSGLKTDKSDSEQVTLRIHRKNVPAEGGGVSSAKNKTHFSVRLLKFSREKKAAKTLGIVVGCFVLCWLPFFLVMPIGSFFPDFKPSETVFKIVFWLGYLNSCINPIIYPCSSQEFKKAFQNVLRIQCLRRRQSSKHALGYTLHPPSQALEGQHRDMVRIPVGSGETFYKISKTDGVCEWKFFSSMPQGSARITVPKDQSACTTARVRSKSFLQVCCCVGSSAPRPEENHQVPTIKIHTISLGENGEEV

[2] = molecular target: T2, Alpha-1B adrenergic receptor (Rattus norvegicus) (UniProt P15823); test: Antagonist activity at alpha1B adrenoceptor in Wistar rat spleen assessed as inhibition of (-)-phenylephrine-induced contraction after 30 mins; format: functional, tissue-based
T2 sequence (whole entry): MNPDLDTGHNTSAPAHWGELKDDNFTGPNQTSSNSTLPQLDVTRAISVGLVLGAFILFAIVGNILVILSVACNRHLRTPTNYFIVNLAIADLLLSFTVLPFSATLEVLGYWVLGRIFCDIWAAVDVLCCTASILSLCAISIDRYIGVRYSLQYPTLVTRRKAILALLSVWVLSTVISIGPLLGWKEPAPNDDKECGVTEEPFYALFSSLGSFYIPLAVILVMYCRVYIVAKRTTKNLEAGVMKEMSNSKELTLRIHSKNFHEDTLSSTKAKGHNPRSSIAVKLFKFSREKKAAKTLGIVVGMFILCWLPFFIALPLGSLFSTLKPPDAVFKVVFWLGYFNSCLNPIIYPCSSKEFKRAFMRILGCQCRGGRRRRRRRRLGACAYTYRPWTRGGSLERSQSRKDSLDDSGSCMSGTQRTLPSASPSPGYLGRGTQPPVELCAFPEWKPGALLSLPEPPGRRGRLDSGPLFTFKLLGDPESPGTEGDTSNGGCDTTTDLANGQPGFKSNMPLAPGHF

[3] = molecular target: T3, Alpha-1D adrenergic receptor (Rattus norvegicus) (UniProt P23944); test: Antagonist activity at Alpha-1D adrenoceptor in Wistar rat thoracic aorta assessed as inhibition of (-)-noradrenaline-induced contraction after 30 mins; format: functional, tissue-based
T3 sequence (whole entry): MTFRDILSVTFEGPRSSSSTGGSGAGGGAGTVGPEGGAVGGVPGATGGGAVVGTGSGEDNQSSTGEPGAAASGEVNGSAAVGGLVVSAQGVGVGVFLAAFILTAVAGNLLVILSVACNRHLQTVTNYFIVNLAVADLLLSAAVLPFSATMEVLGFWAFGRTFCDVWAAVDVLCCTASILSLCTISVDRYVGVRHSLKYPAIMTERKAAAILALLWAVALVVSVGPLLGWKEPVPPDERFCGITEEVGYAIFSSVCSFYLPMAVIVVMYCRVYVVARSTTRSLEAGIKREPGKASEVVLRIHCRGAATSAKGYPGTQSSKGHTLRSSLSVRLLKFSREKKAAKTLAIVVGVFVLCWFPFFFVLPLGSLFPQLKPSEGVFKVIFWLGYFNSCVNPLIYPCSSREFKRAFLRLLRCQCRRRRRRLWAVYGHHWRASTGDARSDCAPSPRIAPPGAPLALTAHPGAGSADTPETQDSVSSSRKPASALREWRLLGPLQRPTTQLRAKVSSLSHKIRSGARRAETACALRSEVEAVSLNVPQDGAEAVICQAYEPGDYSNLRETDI

PC-3 = test: Cytotoxicity against human PC3 cells after 48 hrs by SRB assay; format: functional; conditions: PC-3, 48 h; for CC50: read-out: LC50 (the source's name)
Procedure, shortened: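 PC-3 human prostate cancer cells. Growth measured by sulforhodamine B staining following the NCI protocol. […] Values are means of quadruplicate determinations ± standard error (n = 5).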

[4] = molecular target: T4, 5-hydroxytryptamine receptor 1A (Homo sapiens) (UniProt P08908); test: Agonist activity at human cloned 5HT1A receptor expressed in human HeLa cell membrane assessed as stimulation of [35S]GTPgammaS binding; format: functional, cell membranes
T4 sequence (whole entry): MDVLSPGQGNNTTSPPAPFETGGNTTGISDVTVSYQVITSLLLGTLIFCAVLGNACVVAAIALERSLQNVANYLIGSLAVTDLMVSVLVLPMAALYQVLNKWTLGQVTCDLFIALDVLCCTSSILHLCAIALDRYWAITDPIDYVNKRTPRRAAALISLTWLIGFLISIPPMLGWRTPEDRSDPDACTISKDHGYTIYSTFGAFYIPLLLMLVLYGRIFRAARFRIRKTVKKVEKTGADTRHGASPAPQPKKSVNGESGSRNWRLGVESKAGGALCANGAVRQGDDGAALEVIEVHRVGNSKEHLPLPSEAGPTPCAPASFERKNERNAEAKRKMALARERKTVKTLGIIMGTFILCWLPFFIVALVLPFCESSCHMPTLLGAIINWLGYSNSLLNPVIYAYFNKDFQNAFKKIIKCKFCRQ
Procedure, shortened: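 Membranes from HeLa cells expressing cloned human 5-HT1A receptor; agonist-stimulated [35S]GTPγS binding measured. pD2 is the negative log of the agonist concentration giving 50% of maximal [35S]GTPγS binding stimulation; values from two to three experiments.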

[5] = molecular target: T4, 5-hydroxytryptamine receptor 1A (Homo sapiens); test: Agonist activity at human cloned 5HT1A receptor expressed in HeLa cell membrane assessed as stimulation of [35S]GTPgammaS binding relative to 5-hydroxytryptamine; format: functional, cell membranes
Procedure, shortened: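 Activation measured as [35S]GTPγS binding in membranes from HeLa cells expressing cloned human 5-HT1A receptor. pD2 is the negative log of agonist concentration giving 50% of maximal stimulation, from two to three experiments agreeing within 20%. Efficacy is given relative to 5-HT.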

[6] = molecular target: T5, Alpha-1B adrenergic receptor (Homo sapiens, UniProt P35368); test: Displacement of [3H]prazosin from human cloned Alpha-1B adrenoceptor expressed in CHO cells; format: cell-based
T5 sequence (P35368 whole entry): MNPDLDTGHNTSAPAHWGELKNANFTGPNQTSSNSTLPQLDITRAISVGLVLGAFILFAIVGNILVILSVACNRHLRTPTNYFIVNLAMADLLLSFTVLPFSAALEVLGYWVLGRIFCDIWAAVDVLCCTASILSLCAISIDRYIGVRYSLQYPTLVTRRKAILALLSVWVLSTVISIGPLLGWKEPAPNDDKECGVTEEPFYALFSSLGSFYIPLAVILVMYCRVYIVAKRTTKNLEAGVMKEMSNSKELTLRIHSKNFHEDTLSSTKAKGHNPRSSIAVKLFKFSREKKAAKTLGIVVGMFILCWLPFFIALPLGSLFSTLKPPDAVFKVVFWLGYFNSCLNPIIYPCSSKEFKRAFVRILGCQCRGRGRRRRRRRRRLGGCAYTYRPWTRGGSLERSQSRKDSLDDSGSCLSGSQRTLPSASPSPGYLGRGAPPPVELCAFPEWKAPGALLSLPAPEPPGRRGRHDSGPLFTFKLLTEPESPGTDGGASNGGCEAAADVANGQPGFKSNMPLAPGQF
Procedure, shortened: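 [3H]prazosin binding to cloned human α1-adrenoceptor subtypes expressed in CHO cell membranes. Affinity reported as pKi for each subtype.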

COc1cccc(OC)c1OCCNCC1COc2ccccc2O1 (configuration not stated)
pKb [1]: 9.51 | pKb [2]: 8.16 | pKb [3]: 8.8 | GI50 (PC-3): 64.6 µM | TGI (PC-3): 199 µM | CC50 (PC-3): > 200 µM

COc1ccccc1N1CCN(CCN2C(=O)CC3(CCCC3)CC2=O)CC1
pKb [2]: 7.48 | pD2 [4]: 9.27 | %max [5]: 26

NCCc1c[nH]c2ccc(C(N)=O)cc12
pD2 [4]: 8.45 | %max [5]: 96

NCCc1c[nH]c2ccc(O)cc12
pD2 [4]: 7.3

CCCN(CCC)C1CCc2cccc(O)c2C1 (configuration not stated) [8-OH-DPAT]
Ki [6]: > 1 µM | %max [5]: 100

COc1cc2nc(N3CCN(C(=O)C4COc5ccccc5O4)CC3)nc(N)c2cc1OC (configuration not stated) [DOXAZOSIN]
GI50 (PC-3): 26.9 µM | TGI (PC-3): 49 µM | CC50 (PC-3): 75.8 µM
